Consider four compounds from ChEMBL document CHEMBL1132793, “Chiral synthesis and pharmacological evaluation of NPS 1407: a potent, stereoselective NMDA receptor antagonist” (Bioorg Med Chem Lett, 2000).

Structures are written as SMILES.

Data set [1] relates to Mus musculus. The data set is described as follows: Relative anticonvulsant potency in frings mice by intraperitoneal administration expressed as effective dose. The format is functional. As to conditions: ip. Summed up: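 Frings audiogenic seizure-susceptible mice of both sexes (18–25 g), in groups of eight, given varying ip doses. At the time of peak effect, each mouse was exposed to a 110 dB (11 kHz) sound for 20 s and observed for 25 s. Absence of hindlimb tonic extension counted as protection. ED50 by probit analysis.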

Data set [2] deals with Mus musculus. The data set is described as follows: Relative anticonvulsant potency in frings mice by peroral administration expressed as effective dose. The format is functional. As to conditions: po.
The target of data set [3] is Glutamate NMDA receptor. In words: The compound was tested in vitro for the displacement of the radioligand (+)-[3H]-MK-801 from synaptic plasma membranes from rat cortex against N-methyl-D-aspartate glutamate receptor. Type of data set: cell-free.
In data set [4] the target is Glutamate NMDA receptor. In words: The compound was tested in vitro for the inhibition of N-methyl-D-aspartate glutamate receptor in rat cerebellar granule cells (RCGCs). Summed up: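 Cultured rat cerebellar granule cells; cytosolic calcium rise stimulated by NMDA (50 µM) plus glycine (1 µM). Multiple cumulative concentration–response curves with at least five concentrations per test substance; IC50 by logit analysis.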

In data set [5] the test system is Mus musculus. In words: Lethality in mice following 30 mg/kg/day ip dose; 4/7. Type of data set: ADME, organism-based. Details: route intraperitoneal. The note with it: in vivo.
In data set [6] the test system is Mus musculus. In words: Lethality in mice following 60 mg/kg/day ip dose; 8/8. The format is ADME, organism-based. Details: route intraperitoneal. As to conditions: in vivo.
Data set [7] in a line: Relative anticonvulsant potency in frings mice by peroral administration expressed as toxic dose. The format is ADME, organism-based. The note with it: mouse, in vivo, po.

As a reminder, the ED50 is the dose that gives a 50% effect, or the effect in half of the subjects. Read a low ED50 as an effect at a small dose. In the case of `NCCC(c1cccc(F)c1)c1cccc(F)c1`, the ED50 with Mus musculus [1] is 2.1 mg/kg; in the data set with Mus musculus [2] it was 9.7 mg/kg.

In general, IC50 refers to the concentration that gives 50% inhibition. A low value points to higher potency. Take `C[C@@H](N)CC(c1cccc(F)c1)c1cccc(F)c1`: the ED50 with Mus musculus [1] came to 9.1 mg/kg. The figures for the IC50 on Glutamate NMDA receptor [3] and against Glutamate NMDA receptor [4] were 4500 nM and 1110 nM, respectively.

A word on the TD50: it is the dose at which the toxic effect under study appears in half of the subjects. The low end stands for greater toxicity, the high end for lower toxicity. `CC(N)CC(c1cccc(F)c1)c1cccc(F)c1` (configuration not stated): the ED50 came out at 4.9 mg/kg in the data set with Mus musculus [1] and 5.1 mg/kg in the data set on Mus musculus [2]. The Lethality result with Mus musculus [5] and in the data set with Mus musculus [6] was “Lethal” each time. The compound further registered a TD50 in data set [7] of 18.3 mg/kg. Also, the IC50 on Glutamate NMDA receptor [3] came out at 1040 nM; at Glutamate NMDA receptor [4], 145 nM.

For `C[C@H](N)CC(c1cccc(F)c1)c1cccc(F)c1`, the ED50 came to 2.7 mg/kg in the data set on Mus musculus [1] and 7.3 mg/kg in the data set with Mus musculus [2]. This compound also gave a TD50 in data set [7] of 18.6 mg/kg. In addition, the IC50 came out at 762 nM on Glutamate NMDA receptor [3] and 89 nM against Glutamate NMDA receptor [4].
